Gli-Sufu block: antagonists of Gli-Sufu signaling | Sufu-KO-LIGHT fibroblasts, Gli luciferase reporter luminescence | inhibition, % at 5 µM | 340,000 tested, 0.74% active;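 active = inhibition above about 55%, limit read from the data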
UPR XBP1 act: activators of adaptive arm of unfolded protein response (XBP1). 330,000 tested, 0.33% active. CHO-XBP1 luciferase reporter, IRE1-XBP1 UPR activation, luminescence; percent of tunicamycin response, DMSO as zero. activation, % at 20 µM. AID 463104;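 active = versus positive control, 20 µM dose yields 30% or more activation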
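assay system = CHO-XBP1 luciferase reporter cells | amount = 1000 cells/well | buffer or medium = F12 plus 10% FBS | compound dosing = single point, 20 µM final compound, 1% DMSO | incubation = 16-18 h cell attachment at 37 °C, then 6 h compound exposure | detection = Steady-Glo luminescence read | controls = tunicamycin 10 µg/mL and vehicle-only wells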
697 NFkB inh: lowers PMA/ionomycin-induced NF-kB signal in 697 B cells; 697 B-cell NF-kB luciferase reporter, 16 h; inhibition, % at 4 µM; 330,000 tested, 0.33% active; AID 435022; in the data active = inhibition above about 35%
UPR CHOP act: activators of apoptotic arm of unfolded protein response (CHOP) | CHO-CHOP luciferase reporter, UPR activation, luminescence; percent of tunicamycin response over DMSO baseline | activation, % at 10 µM | 330,000 tested, 0.34% active | AID 449763;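 active = at 10 µM dose, activation of 40% or more, normalized to positive control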
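System: CHO CHOP reporter cells. Amount: 500 cells per well. Buffer or medium: F12 medium, 10% FBS. Compound dosing: one dose, 10 µM in 0.5% DMSO. Incubation: 6 h compound exposure at 37 °C after overnight seeding. Technique: Steady-Glo luciferase luminescence. Benchmarks: tunicamycin and DMSO controls.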
Jurkat NFkB inh: inhibitors of the PMA/ionomycin-induced NF-kB reporter in Jurkat cells; PMA/ionomycin-induced NF-kB luciferase reporter, luminescence; 330,000 tested, 0.53% active; inhibition, % at 4 µM; AID 435003; in the data active = inhibition above about 50%
CHOP inh: CHOP inhibition in unfolded protein response; CHO-K1 CHOP-promoter luciferase, tunicamycin-induced, 15-18 h; inhibition, % at 10 µM; 220,000 tested, 3.8% active;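 active = compounds that reduced the stress-induced luciferase reporter signal by more than about 70% of percent inhibition, limit read from the data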
CHOP confirm: confirmation of CHOP induction inhibitors; shares compounds with CHOP inh; CHO-CHOP promoter luciferase reporter, tunicamycin-induced, luminescence; inhibition, % at 10 µM; 2,100 tested, 45% active;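 active = mean of three repeat readings of reporter signal inhibition above a set limit, cut at about 70% in these data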
Jurkat NFkB conf: inhibitors of the PMA/ionomycin-induced NF-kB reporter in Jurkat cells, retest. shares compounds with Jurkat NFkB inh. 2,700 tested, 27% active. inhibition, % at 4 µM. Jurkat NF-kB luciferase, 16 h;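 active = inhibition reaching about 45% at 4 µM in either replicate, limit read from the data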
697 NFkB conf: lowers PMA/ionomycin-induced NF-kB signal in 697 B cells | 2,000 tested, 35% active | shares compounds with 697 NFkB inh | AID 449746 | 697 B-cell NF-kB luciferase, 16 h | inhibition, % at 4 µM; in the data active = inhibition mostly above about 28%, no sharp cut-off; inactive = mostly below about 22%
UPR CHOP confirm: apoptotic UPR (CHOP) activation, confirmed; shares compounds with UPR CHOP act; CHO-CHOP cells, CHOP-luciferase reporter luminescence; percent of tunicamycin response, DMSO as zero; activation, % at 10 µM; 1,000 tested, 64% active; AID 463112; in the data active = activation above about 33%
A number is an active result; i = inactive; nt = not tested or not shown. A selection: hits, their analogues and other compounds. The true share with any hit is near 3.9%.

SMILES	Gli-Sufu block	UPR XBP1 act	697 NFkB inh	UPR CHOP act	Jurkat NFkB inh	CHOP inh	CHOP confirm	UPR CHOP confirm	others
CC(C)N=c1scc(-c2ccco2)n1/N=C/c1ccc(O)c(O)c1	i	i	i	159.2	i	99.5	i	127.0
O=C(N/N=C/C(Br)=C\c1ccccc1)c1cccs1	i	i	i	i	i	i	nt	nt
Cn1cc(S(=O)(=O)N2CCOCC2)cc1C(=O)NCc1ccccc1Cl	i	i	i	i	i	nt	nt	nt
CCOc1cc(/C=C2/C(=O)ON=C2C)ccc1OCc1ccccc1F	i	i	i	112.0	i	98.9	111.7	67.5
O=Nc1ccc(O)c2ncccc12	i	i	i	i	59.7	106.2	108.3	nt	Jurkat NFkB conf=i;697 NFkB conf=i
O=C(CN1CCCc2ccccc21)N/N=C/c1ccc(F)cc1F	i	i	i	i	i	i	nt	nt
CC(C)(C)c1ccc(NC(=O)Nc2ccc(F)cc2)cc1	i	i	i	i	i	102.6	107.2	nt	Jurkat NFkB conf=i;697 NFkB conf=i
Nc1nnnn1/N=C/C(Br)=C/c1ccccc1	i	i	i	109.2	57.5	nt	90.0	64.4	Jurkat NFkB conf=i
CCOc1ccc(CNC(=O)c2cc3oc4ccccc4c3n2C)cc1	i	i	i	i	i	i	nt	nt	697 NFkB conf=i
COc1ccc(-c2cc(C(F)(F)F)nc(S(C)(=O)=O)n2)cc1	i	i	i	43.1	i	106.1	i	i
CCOc1ccc(-c2nc(CSCC(=O)NCc3ccco3)c(C)o2)cc1	i	i	98.7	i	i	105.7	118.1	nt	697 NFkB conf=98.7
CC(C)CC(=O)Nc1ccc(S(=O)(=O)Nc2nccs2)cc1	i	i	i	i	i	nt	nt	nt
CN(C)CC(C(=O)c1ccccc1)c1ccccc1 (configuration not stated)	i	i	i	159.3	i	nt	i	41.4	697 NFkB conf=i
O=C1CC(c2ccc3c(c2)OCCO3)Oc2ccc([N+](=O)[O-])cc21 (configuration not stated)	i	i	i	i	i	nt	nt	nt	697 NFkB conf=i
C=C(C)C(=O)OC1(C(F)(F)F)Oc2cc(C)ccc2NC1=O (configuration not stated)	i	i	i	44.9	i	108.8	116.3	i
Cn1c(=N)n(CC(=O)c2ccc(Br)cc2)c2ccccc21	i	i	i	i	i	nt	nt	nt	697 NFkB conf=i
COC(=O)/C(=C1/Oc2cc(C)oc(=O)c2S1)C(F)(F)F	i	i	i	i	69.2	110.8	112.2	nt	Jurkat NFkB conf=i;697 NFkB conf=i
COc1ccc2oc(=O)c(C(=O)Nc3ccccc3O)cc2c1	i	i	i	i	i	101.0	i	nt	Jurkat NFkB conf=i;697 NFkB conf=i
O=C(c1ccccc1)c1ccc(N2CCN(C(=O)c3cccc(F)c3F)CC2)c(F)c1	i	i	i	i	i	nt	nt	nt
O=C(NC(Cc1ccccc1)C(=O)NCCc1ccccn1)c1ccccc1 (configuration not stated)	i	i	i	i	i	nt	nt	nt
COc1ccc(-n2ncc3c(NC(C)C)ncnc32)cc1	i	i	i	i	i	i	nt	nt	Jurkat NFkB conf=i
COc1ccc(C2=NN3C(C2)c2ccccc2OC32C(=O)N(C)c3ccccc32)cc1 (configuration not stated)	i	i	i	i	i	i	nt	nt	Jurkat NFkB conf=i;697 NFkB conf=i
COc1ccc(-c2cc3ccc(OC)cc3cn2)cc1	i	i	i	i	i	nt	nt	nt	697 NFkB conf=i
COc1ccc(-c2ccc3ccccc3n2)cc1	i	i	i	i	i	i	nt	nt	Jurkat NFkB conf=i;697 NFkB conf=i
COc1cc2c(cc1OC)C(COc1ccc(F)cc1)N(C(C)=O)CC2 (configuration not stated)	i	i	i	i	i	nt	nt	nt
SMILES	Gli-Sufu block	UPR XBP1 act	697 NFkB inh	UPR CHOP act	Jurkat NFkB inh	CHOP inh	CHOP confirm	UPR CHOP confirm	others
CC1CCN(c2nc3ccc(C(=O)O)cc3s2)CC1	i	i	51.5	i	82.6	96.7	108.4	nt	Jurkat NFkB conf=77.5;697 NFkB conf=42.1
COC(=O)c1ccc2c(c1)C(C)(C)C(/C=C/c1ccc(OC)c(OC)c1OC)=[N+]2C	i	i	i	63.8	i	nt	140.6	i
Cc1ccc(-c2nnc(/C=C/c3ccccc3)o2)cc1	i	i	i	i	i	i	nt	nt	Jurkat NFkB conf=i;697 NFkB conf=i
O=C(C1CCC1)N1CCN(c2ccnc3cc(Cl)ccc23)CC1	i	i	i	i	i	i	nt	nt
CC(=O)Nc1cccc(-c2csc(Nc3ccc(C)cn3)n2)c1	i	i	i	i	i	i	nt	nt	Jurkat NFkB conf=i;697 NFkB conf=i
Cc1ccc(Nc2nc3ccccc3s2)cc1	i	i	i	i	i	i	nt	nt	Jurkat NFkB conf=i;697 NFkB conf=i
CC(C)(C)C1=CC(=O)C(=O)C(C(C)(C)C)=C1	i	i	i	144.3	i	103.9	i	326.4
CCOc1cc(/C=C2/C(=O)ON=C2C)ccc1OCc1ccccc1	i	i	i	58.1	i	105.1	i	i
Cc1cc(C)c(C2=Nn3c(C)nnc3SC2C)cc1C (configuration not stated)	i	i	i	i	i	nt	nt	nt
CN(C)c1ncc(C2=C(Cl)C(=O)C(N3CCCC3)=C(Cl)C2=O)s1	i	i	i	83.2	i	108.1	i	i
Cc1cc(C(=O)CCl)c(C)n1-c1cccc(S(=O)(=O)N2CCOCC2)c1	i	i	i	206.9	i	103.1	76.1	63.5
Clc1nc2c(-c3ccccc3)nnn2c2ccccc12	i	i	i	60.1	i	100.8	i	i
CCOC(=O)CCS(=O)(=O)c1nc(-c2ccccc2)cc(C(F)(F)F)n1	i	i	i	72.8	i	nt	136.4	i
CN1CCN(C2=Cc3ccccc3Sc3cc(F)c(F)cc32)CC1	i	i	i	i	i	i	nt	nt
Cc1ccc2nc(NC(=O)CSCC(=O)OCC(=O)c3ccc(Br)cc3)sc2c1	i	i	64.5	i	i	100.2	106.8	nt	697 NFkB conf=54.0
CC(=O)SC(C[N+](=O)[O-])c1cn(C(C)=O)c2ccccc12 (configuration not stated)	i	i	i	159.3	i	106.0	i	i
CC(C)c1ccc(NC(=O)c2ccc(Br)o2)cc1	i	i	i	i	i	i	nt	nt	Jurkat NFkB conf=i;697 NFkB conf=i
COc1cccc(NC(=O)CN(C)C(=O)c2cc3c(s2)CCCCC3)c1	i	i	i	i	i	nt	nt	nt
CSc1cccc(NC(=O)CN(C)S(=O)(=O)c2cnc[nH]2)c1	i	i	i	i	i	nt	nt	nt
C=CCOC(=O)C1=C(C)NC(C)=C(C(=O)OCC=C)C1c1ccc(C)o1	i	i	i	i	i	i	nt	nt
O=C1c2ccccc2C(=O)C1c1nccc2ccccc12	i	i	i	i	i	106.4	104.0	nt	697 NFkB conf=i

High-throughput results (PubChem BioAssay)
